For assay [1], the system named is Human alphaherpesvirus 1. Nature of the assay: Antiviral activity against HSV1 at 50 uM. The class given is functional. As to conditions: Human alphaherpesvirus 1, ACR-29. The method in brief:
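Vero cells (DMEM, 2% heat-inactivated FBS, 8% calf serum) were infected with HSV-1 strain ACR-29 at 1 PFU/cell for 2 h at 37 °C. The inoculum was then replaced with medium containing compound at 50 µM. After 3 days at 37 °C in 5% CO₂, supernatant titre (TCID50/mL) was measured by endpoint dilution (Reed–Muench) against untreated controls. Means of triplicates.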

In assay [2] the test system is Human alphaherpesvirus 1. The assay is described as follows: Antiviral activity against HSV1 in vero cells. The class given is functional, organism-based. As to conditions: Human alphaherpesvirus 1, Vero. Summed up: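 Yield reduction: confluent Vero cells were infected with HSV-1 ACR-29 at moi 1 pfu/cell for 1 h at 37 °C, washed, then given medium with varying compound concentrations. At 20 h they were freeze-thawed three times and spun at 400g for 10 min at 4 °C. Titre was read by plaque assay under 1% methylcellulose for 72 h with crystal violet stain. EC50 is the concentration inhibiting virus yield by 50%.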

The subject of assay [3] is Vero. The assay is described as follows: Cytotoxicity against Vero cells by MTT assay. It is filed as functional. The note with it: Chlorocebus sabaeus. The method in brief: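 Uninfected Vero monolayers were exposed to a range of compound concentrations for 72 h at 37 °C. MTT ([…]) was then added for 4 h at 37 °C, followed by 10% SDS/0.01 N HCl overnight. Absorbance was read at 540 nm against a 690 nm reference. CC50 is the concentration reducing host-cell viability by 50%.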

The test system of assay [4] is Vero. The assay is described as follows: Selectivity index (CC50/EC50) in Vero cells. It is filed as functional. Summed up:
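Ratio of CC50 (uninfected Vero, 72 h exposure) to EC50 (HSV-1 ACR-29 virus-yield inhibition in Vero); the two were determined in parallel.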

The test system of assay [5] is Human alphaherpesvirus 1. Nature of the assay: Antiviral activity against HSV1 at 10 uM. The class given is functional. The note with it: Human alphaherpesvirus 1, ACR-29. The method in brief:
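Vero cells (DMEM with 2% heat-inactivated FBS plus 8% calf serum) infected with HSV-1 strain ACR-29 at 1 PFU/cell for 2 h at 37 °C. The inoculum was replaced with medium containing compound at 10 µM; untreated infected controls got medium only. After 3 days at 37 °C in 5% CO2, supernatant titre was read by endpoint dilution (TCID50/mL, Reed-Muench). Values are means of triplicates.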

Molecules are shown by their SMILES.

`CCOC(=O)c1cn(COCCO)c2cc(Cl)ccc2c1=O` returned an inhibition at 50 µM in the assay with Human alphaherpesvirus 1 [1] of 99%. This molecule also showed an EC50 in the assay with Human alphaherpesvirus 1 [2] of 0.87 µM. In the assay with Vero [3], this molecule gave a CC50 of 1200 µM. In the assay with Vero [4], this molecule came in with a Selectivity index of 1375.
On to `Cc1ccc2c(=O)c(C(=O)O)cn(COCCO)c2c1`, for which 50 µM produced 79% inhibition with Human alphaherpesvirus 1 [1].
`O=C(O)c1cn(COCCO)c2cc(F)ccc2c1=O` gave an inhibition at 50 µM in the assay with Human alphaherpesvirus 1 [1] of 97%. Besides, the EC50 in the assay on Human alphaherpesvirus 1 [2] worked out at 1.4 µM. In the assay with Vero [3], this molecule had a CC50 of over 500 µM. In the assay on Vero [4], this molecule registered a Selectivity index of over 357.
On to `O=C(O)c1cn(COCCO)c2cc([N+](=O)[O-])ccc2c1=O`, for which the inhibition at 50 µM in the assay on Human alphaherpesvirus 1 [1] was 77%.
As to `CCOC(=O)c1cn(COCCO)c2ccc(F)cc2c1=O`, the inhibition at 50 µM in the assay with Human alphaherpesvirus 1 [1] was found to be 97%. The same molecule showed a half-maximal effective concentration (EC50) in the assay on Human alphaherpesvirus 1 [2] of 2.3 µM. For the same molecule, the CC50 with Vero [3] was over 500 µM. For the same molecule, in the assay with Vero [4], the Selectivity index is over 217.
For `COc1ccc2c(=O)c(C(=O)O)cn(COCCO)c2c1`, the inhibition at 50 µM in the assay on Human alphaherpesvirus 1 [1] was determined as 79%.
Still for that read-out and setting: under `CCOC(=O)c1cn(COCCO)c2cc([N+](=O)[O-])ccc2c1=O` stands 77%.
Take `Cc1ccc2c(c1)c(=O)c(C(=O)O)cn2COCCO`: at 50 µM the inhibition with Human alphaherpesvirus 1 [1] was 93%. In the assay on Human alphaherpesvirus 1 [2], this molecule had an EC50 of 2.2 µM. This molecule also showed a CC50 with Vero [3] of over 500 µM. Besides, the Selectivity index in the assay with Vero [4] was over 227.
Molecule `O=C(O)c1cn(COCCO)c2ccc(F)cc2c1=O` came in with an inhibition at 50 µM in the assay on Human alphaherpesvirus 1 [1] of 70%.
Take `O=C(O)c1cn(COCCO)c2ccc(Br)cc2c1=O`: the inhibition at 50 µM in the assay on Human alphaherpesvirus 1 [1] is 58%.
On the same count and under the same terms, under `CCOC(=O)c1cn(COCCO)c2cc(C)ccc2c1=O` stands 77%.
For `CCOC(=O)c1cn(COCCO)c2ccc(Br)cc2c1=O`, the inhibition at 50 µM in the assay on Human alphaherpesvirus 1 [1] was determined as 84%.
With `CCOC(=O)c1cn(COCCO)c2ccc([N+](=O)[O-])cc2c1=O`, at 50 µM the inhibition in the assay on Human alphaherpesvirus 1 [1] was 95%. Also, the response in the assay with Human alphaherpesvirus 1 [2] was half-maximal at 1.5 µM (EC50). This molecule also displayed a CC50 in the assay on Vero [3] of 960 µM. This molecule gave a Selectivity index in the assay with Vero [4] of 640.
For `CCOC(=O)c1cn(COCCO)c2cc(OC)ccc2c1=O`, testing at 50 µM with Human alphaherpesvirus 1 [1] gave an inhibition of 89%.
As for `O=C(O)c1cn(COCCO)c2cc(Cl)ccc2c1=O`, the inhibition at 50 µM in the assay with Human alphaherpesvirus 1 [1] came out at 96%. A half-maximal response in the assay on Human alphaherpesvirus 1 [2] (EC50) required 0.7 µM. Also, the CC50 in the assay on Vero [3] turned out to be 1200 µM. The Selectivity index in the assay on Vero [4] came to 1714.
In turn, `CCOC(=O)c1cn(COCCO)c2ccc(C)cc2c1=O` came in with an inhibition at 50 µM in the assay with Human alphaherpesvirus 1 [1] of 82%.
Regarding `O=C(O)c1cn(COCCO)c2ccc(Cl)cc2c1=O`, 50 µM produced 98% inhibition in the assay on Human alphaherpesvirus 1 [1]. In the assay with Human alphaherpesvirus 1 [2], this molecule registered an EC50 of 1.1 µM. The molecule further registered a CC50 with Vero [3] of 1400 µM. In addition, the Selectivity index with Vero [4] is on record as 1273.
Turning to `O=C(O)c1cn(COCCO)c2ccc([N+](=O)[O-])cc2c1=O`, the inhibition at 50 µM in the assay on Human alphaherpesvirus 1 [1] stood at 70%.
Regarding `COc1ccc2c(c1)c(=O)c(C(=O)O)cn2COCCO`, in the assay on Human alphaherpesvirus 1 [1], the inhibition at 50 µM turned out to be 89%.
Take `CCOC(=O)c1cn(COCCO)c2cc(F)ccc2c1=O`: 50 µM produced 65% inhibition in the assay on Human alphaherpesvirus 1 [1].
Turning to `CCOC(=O)c1cn(COCCO)c2ccc(Cl)cc2c1=O`, in the assay with Human alphaherpesvirus 1 [1], the inhibition at 50 µM is 97%. Further, the EC50 with Human alphaherpesvirus 1 [2] is 0.8 µM. Half-maximal cytotoxicity in the assay with Vero [3] (CC50) was put at 1250 µM. In addition, the Selectivity index with Vero [4] was 1562.
For `CCOC(=O)c1cn(COCCO)c2ccc(OC)cc2c1=O`, in the assay on Human alphaherpesvirus 1 [1], the inhibition at 50 µM amounted to 99%. In addition, the concentration giving a half-maximal response (EC50) with Human alphaherpesvirus 1 [2] was found to be 3.2 µM. In the assay on Vero [3], this molecule showed a CC50 of over 500 µM. In addition, the Selectivity index in the assay on Vero [4] is given as over 156.
Take `Nc1nc2c(ncn2COCCO)c(=O)[nH]1` [ACYCLOVIR]: in the assay on Human alphaherpesvirus 1 [2], a half-maximal response (EC50) required 1.09 µM. The same molecule had a CC50 in the assay with Vero [3] of 960 µM. Further, the Selectivity index with Vero [4] was 880. Besides, the inhibition at 10 µM in the assay on Human alphaherpesvirus 1 [5] came to 96%.

The record behind these values is ChEMBL document CHEMBL1138118, “Synthesis and anti-HSV-1 activity of quinolonic acyclovir analogues” (Bioorg Med Chem Lett, 2006).
